Shown are actives, neighbours in structure and some others; about 3.5% of the full set was active somewhere.
RGS4 act – RGS4 potentiation or activation | HEK293 M3R/inducible RGS4, carbachol calcium flux Fluo4; active compounds read low | B-score at 10 µM | 0.92% of 310,000 active | AID 463111;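 active = B-score of the integrated calcium signal more than 4 SD below the library mean, with starting fluorescence not abnormally high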;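 note: negative B-score means reduced calcium response which marks RGS4 activation or potentiation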
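System – HEK293 FlpIn-TREx cells, stable M3R, doxycycline-inducible RGS4 · Reagent – ECmax carbachol challenge · Times – compound preincubation 20 min at room temperature before agonist · Technique – Fluo4 fluorescence kinetic imaging of calcium · Measure – B score of integrated Fluo4 ratio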
MrgX1 antag – blocks BAM8-22 activation of human MrgX1 receptor | MRGX1-HEK293 calcium flux, Fluo-4, BAM8-22 antagonism; active compounds read low | 1.3% of 310,000 active | B-score at 10 µM;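 active = calcium-response B-score plate-corrected more than 3 library SD below zero, starting fluorescence within 5 deviations, no agonist response on first addition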;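 note: peak minus trough fluorescence over baseline after final BAM8-22 challenge near maximal dose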
Target sequence (Q96LB2 whole entry, looked up): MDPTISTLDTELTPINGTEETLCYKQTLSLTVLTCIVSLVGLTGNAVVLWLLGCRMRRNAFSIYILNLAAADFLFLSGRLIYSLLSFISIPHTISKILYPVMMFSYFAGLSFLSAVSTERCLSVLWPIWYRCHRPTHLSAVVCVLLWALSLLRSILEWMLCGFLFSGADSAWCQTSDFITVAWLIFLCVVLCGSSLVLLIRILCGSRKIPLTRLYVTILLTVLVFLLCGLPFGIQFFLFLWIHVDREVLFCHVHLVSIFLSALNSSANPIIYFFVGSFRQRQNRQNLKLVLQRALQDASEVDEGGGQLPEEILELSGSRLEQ
RGS4 block – inhibitors of human RGS4; HEK293 M3R/RGS4 inducible, Fluo-4 calcium flux; active compounds read high; triggered by carbachol at its EC20; P49798; B-score at 10 µM; 0.45% of 310,000 active;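 active = B-score, a plate-corrected calcium signal, over three deviations above library mean, with baseline fluorescence within five deviations of library mean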;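 note: RGS4 expression induced by doxycycline in cells with stable M3 receptor; B-score is computed from the integrated fluorescence ratio over baseline after carbachol; higher B-score means a larger calcium signal and so more RGS4 inhibition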
Target sequence (P49798 whole entry, looked up): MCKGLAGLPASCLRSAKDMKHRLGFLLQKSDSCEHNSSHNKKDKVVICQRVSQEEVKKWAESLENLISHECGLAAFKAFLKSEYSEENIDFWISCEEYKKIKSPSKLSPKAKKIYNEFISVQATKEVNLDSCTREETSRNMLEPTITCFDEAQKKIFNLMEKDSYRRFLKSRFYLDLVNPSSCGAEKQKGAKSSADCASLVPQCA
MrgX1 PAM – human MrgX1 positive allosteric modulation, primary screen | B-score at 10 µM | MrgX1-HEK293, Fluo-4 calcium flux, FDSS; active compounds read high | Q96LB2 | 0.63% of 310,000 active;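 active = plate-corrected calcium response at least 3 library SD above typical, normal starting fluorescence, not activating the receptor alone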;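 note: compound read alongside a low EC10 to EC30 dose of BAM8-22 agonist; peak minus trough fluorescence over baseline measured at the second addition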
MrgX1 ag – agonists of human MrgX1 receptor. Q96LB2. MrgX1-HEK293 cells, Fluo-4 calcium fluorescence, agonist mode; active compounds read high. B-score at 10 µM. 0.44% of 310,000 active. AID 588627;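 active = calcium response B-score plate-corrected fluorescence ratio at least 3 library SD, with starting fluorescence B-score inside 5 SD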
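Material: HEK293 cells stably expressing human MrgX1 receptor | Quantity: 15,000 cells per well | Times: Cells plated overnight, dye loaded 0.5 h 37 °C, 0.5 h room temperature | Measured by: Kinetic Fluo-4 NW fluorescence of intracellular calcium | Control set: Positive and negative controls per plate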
MrgX1 ant reconf – reconfirmed antagonist of human MrgX1 receptor signaling. shares compounds with MrgX1 antag. MrgX1-HEK293, BAM8-22 calcium flux, Fluo-4; active compounds read low. remaining BAM8-22 calcium response % of control (active compounds read low), % at 10 µM. 19% of 2,300 active. AID 602420;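 active = remaining agonist calcium response no higher than 100% minus 3 SD of agonist-only control wells, with starting fluorescence near control levels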;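 note: agonist BAM8-22 given at a near maximal EC90 to ECmax level; peak minus minimum fluorescence divided by baseline after agonist addition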
HEK293 Ca flux – activity in parental HEK293 cells lacking MrgX1. shares compounds with MrgX1 antag. Fluo-4 calcium fluorescence, FDSS. fluorescence ratio F(max-min)/F0 at 10 µM. 2% of 4,000 active. AID 624111;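 active = duplicate-averaged calcium fluorescence ratio at least three times the standard deviation of buffer wells, a nonspecific response in parental cells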
HEK293 Ca counter – activity in parental HEK293 cells without MrgX1; parental HEK293 calcium flux, Fluo-4 fluorescence ratio; active compounds read high; 0.4% of 4,000 active; fluorescence ratio F(max-min)/F0 at 10 µM; shares compounds with MrgX1 antag;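 active = calcium fluorescence ratio, averaged over duplicates, at least 3 SD of the buffer-well ratio, meaning a nonspecific response in receptor-free cells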;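 note: untransfected parental HEK293 lacking MrgX1 used as counterscreen for MrgX1 allosteric activators; fluorescence change taken during the second addition on a kinetic imager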
HEK293 Ca cntr2 – activity in parental HEK293 cells lacking MrgX1 receptor; AID 624115; Fluo-4 calcium fluorescence (FDSS); active compounds read high; shares compounds with MrgX1 antag; fluorescence ratio F(max-min)/F0 at 10 µM; 8.7% of 4,000 active;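 active = calcium fluorescence ratio at least three times the spread of buffer wells, meaning a non-specific response in parental cells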
Starred values were filed as active, the others as inactive; i = inactive; . = not tested or not shown.

SMILES | RGS4 act | MrgX1 antag | RGS4 block | MrgX1 PAM | MrgX1 ag | MrgX1 ant reconf | HEK293 Ca flux | HEK293 Ca counter | HEK293 Ca cntr2
COc1cccc(NC(=O)c2nc(S(C)(=O)=O)ncc2Cl)c1 | i | -5.54* | i | i | i | i | i | i | i
Nc1cc(=O)[nH]c(SCc2nnnn2-c2ccc(Cl)cc2)n1 | i | -6.87* | i | i | i | i | i | i | i
COc1cc(C(C(=O)NC(C)(C)C)N(C(=O)CNC(=O)c2cccs2)c2cccnc2)cc(OC)c1OC (configuration not stated) | i | i | i | i | i | . | . | . | .
O=C(CC1C(=O)NC2CCCCC2N1C(=O)c1ccc(F)cc1)Nc1ccccc1 (configuration not stated) | i | -4.78* | i | i | i | i | i | i | i
O=S(=O)(Nc1ccc2ccccc2n1)c1ccccc1 | i | i | i | i | i | . | . | . | .
COCCN(CCOC)S(=O)(=O)c1ccc(NC(=O)c2cnccn2)cc1 | i | i | i | i | i | . | . | . | .
Cc1ccc(N=Cc2cc3c(cc2O)OC(N)=C(C#N)C3c2ccccc2)cc1 (configuration not stated) | i | -9.79* | i | i | i | 80.0%* | i | i | i
Fc1ccc(Cn2nnnc2CN2CCc3ccccc3C2)cc1 | i | i | i | i | i | . | . | . | .
CN1CCOCCOCCN(C)C1=O | i | -4.59* | i | i | i | i | i | i | i
CN1CCC(C2(O)c3ccccc3CSc3sccc32)CC1 (configuration not stated) | . | i | . | i | i | . | . | . | .
CCN(CC)S(=O)(=O)c1cccc(NC(=O)Nc2cccc(C(F)(F)F)c2)c1 | i | -5.17* | i | i | i | 53.4%* | i | i | i
N#C/C(=C\c1ccc[nH]1)Sc1nc2ccccc2s1 | i | i | i | i | i | . | . | . | .
O=C1N=C(c2ccccc2)C(c2ccccc2)N1 (configuration not stated) | i | -7.29* | i | i | i | i | i | i | i
CS(=O)(=O)n1nc(OC(=O)c2cc(Br)ccc2Cl)cc1N | i | i | i | i | i | . | . | . | .
O=C(Cn1nnc(-c2ccc(CN3CCOCC3)cc2)n1)N(c1ccccc1)c1ccccc1 | i | -8.58* | i | i | i | i | i | i | i
O=C(CN(C(=O)c1csnn1)c1ccccc1F)NCc1ccc2c(c1)OCO2 | i | i | i | i | i | . | . | . | .
C/C(Cl)=C\Cn1c(NCCc2ccccc2)nc2c1c(=O)n(C)c(=O)n2C | i | i | i | i | i | . | . | . | .
COc1ccc(NC(=O)CSc2nnc(-c3ccccc3)n2N)cc1 | i | i | i | i | i | . | . | . | .
OCC[C@@H]1C[C@@H](O)[C@H](O)[C@@]2(CCc3ccccc3CO2)O1 | i | -5.01* | i | i | i | i | i | i | i
CC(C)Sc1nc(C(F)(F)F)cc(=O)n1-c1ccccc1 | i | -8.2* | i | i | i | i | i | i | i
CCOC(=O)c1nnc(-c2ccccc2)nc1N1CCSCC1 | i | -5.58* | i | i | i | i | i | i | i
CCc1ccc(C2CC(c3ccccc3Cl)Nc3nc(N)nn32)cc1 (configuration not stated) | i | -5.07* | i | i | i | i | i | i | i
CCOC(=O)N1c2ccccc2Sc2ccccc21 | i | i | i | i | i | . | . | . | .
Cc1ccc(S(=O)(=O)N2CCCC2CNC(=O)C(=O)NCc2ccccn2)cc1 (configuration not stated) | i | -7.09* | i | i | i | i | i | i | i
CC(=O)C(C)n1c(CN(C)Cc2ccccc2)nc2c1c(=O)n(C)c(=O)n2C (configuration not stated) | i | i | i | i | i | . | . | . | .
SMILES | RGS4 act | MrgX1 antag | RGS4 block | MrgX1 PAM | MrgX1 ag | MrgX1 ant reconf | HEK293 Ca flux | HEK293 Ca counter | HEK293 Ca cntr2
O=C(NCCS(=O)(=O)NC1CCCC1)c1ccc(F)cc1 | i | -4.91* | i | i | i | i | i | i | i
COc1ccccc1NS(=O)(=O)c1cc(NC(=O)/C=C/c2cccs2)ccc1N1CCOCC1 | i | i | i | i | i | . | . | . | .
CC(C)CN(C(=O)CCCOc1ccc(Cl)cc1Cl)c1c(N)n(Cc2ccccc2)c(=O)[nH]c1=O | i | i | i | i | i | . | . | . | .
Cc1ccccc1CC1(CO)CCCN(Cc2cn[nH]c2-c2ccccc2)C1 (configuration not stated) | i | i | i | i | i | . | . | . | .
CCC(C)c1ccc(S(=O)(=O)N2CCN(c3ccccn3)CC2)cc1 (configuration not stated) | i | i | i | i | i | . | . | . | .
Cc1cccnc1Nc1nc(-c2ccc(O)cc2)cs1 | i | i | i | i | i | . | . | . | .
CCOC(=O)c1ccccc1NC(=O)CSc1nnnn1C | i | i | i | i | i | . | . | . | .
COc1ccc(OCC(=O)Nc2ccc(Cl)cc2)cc1 | i | -4.96* | i | i | i | i | i | i | i
Cc1ccc(NC(=S)NCCc2ccccc2)c(C)c1 | i | -5.18* | i | i | i | i | i | i | i
CN1CCN(C2CCCCCC2)CC1 | i | -5.32* | i | i | i | i | i | i | i
Cc1ccc(-c2nc(NC(=O)c3ccc(S(=O)(=O)N(CCC#N)CCC#N)cc3)sc2-c2ccccc2)cc1 | i | i | i | i | i | . | . | . | .
CC(C)Cn1c(N)c(C(=O)COC(=O)c2ccc([N+](=O)[O-])o2)c(=O)n(C)c1=O | i | i | i | i | i | . | . | . | .
CCOC(=O)C1CCN(S(=O)(=O)c2ccc3[nH]c(=O)ccc3c2)CC1 | i | -4.73* | i | i | i | i | i | i | i
COC(=O)CCC(=O)Nc1cccc(Cl)c1 | i | -5.39* | i | i | i | 83.8%* | i | i | i

Source: PubChem
